Consider two compounds from BindingDB's records for doi:10.1021/jm00080a008 (Merck Sharp and Dohme Research Laboratories, 1992).

Broadly, the EC50 is the concentration needed to bring the measured effect to its halfway point. A low value points to higher potency in that assay.

Experiment [1] deals with T1, Myeloperoxidase (Homo sapiens, UniProt P05164).
T1 sequence (P05164 whole entry): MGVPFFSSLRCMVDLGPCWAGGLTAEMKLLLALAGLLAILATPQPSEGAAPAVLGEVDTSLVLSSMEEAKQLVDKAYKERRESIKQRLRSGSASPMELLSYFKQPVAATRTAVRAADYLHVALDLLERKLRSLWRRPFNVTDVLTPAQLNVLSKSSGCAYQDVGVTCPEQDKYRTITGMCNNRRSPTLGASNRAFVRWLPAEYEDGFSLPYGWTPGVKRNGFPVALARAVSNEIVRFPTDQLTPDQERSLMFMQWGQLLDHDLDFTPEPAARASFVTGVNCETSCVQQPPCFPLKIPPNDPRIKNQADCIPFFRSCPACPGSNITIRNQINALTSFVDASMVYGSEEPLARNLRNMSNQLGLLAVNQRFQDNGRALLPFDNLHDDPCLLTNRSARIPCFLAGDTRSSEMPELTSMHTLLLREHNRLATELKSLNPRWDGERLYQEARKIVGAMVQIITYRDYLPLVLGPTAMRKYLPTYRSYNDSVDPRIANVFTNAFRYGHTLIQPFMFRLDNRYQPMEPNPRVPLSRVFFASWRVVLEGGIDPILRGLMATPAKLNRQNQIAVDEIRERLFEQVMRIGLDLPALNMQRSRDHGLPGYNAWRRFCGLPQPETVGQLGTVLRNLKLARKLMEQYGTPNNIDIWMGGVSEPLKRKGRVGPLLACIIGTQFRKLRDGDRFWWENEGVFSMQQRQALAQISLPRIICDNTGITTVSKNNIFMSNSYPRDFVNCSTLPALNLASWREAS
As to the kind of experiment: (§1) Compound was tested for the induction of nonspecific myeloperoxidase (MPO) release. In a few lines: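 Freshly isolated human PMN (Ficoll-Hypaque, erythrocytes lysed with NH4Cl/EDTA/KHCO3), 4×10^5/mL in HBSS. Preincubated with compound or 1% aqueous DMSO 20 min at 37 °C, then cytochalasin B (5 μg/mL final) 5 min. Stimulated 5 min at 37 °C with C5a or fMLF, or no stimulus for nonspecific release. MPO read with dimethoxybenzidine/H2O2 at pH 6.0, azide-quenched at 2 min, A450. Duplicate or triplicate.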

Experiment [2] concerns the target T1, Myeloperoxidase. The experiment in a line: ChEBML_223053. The procedure:
as §1

In the case of `Cc1cc(N)c2cc(NC(=O)/C=C/c3ccccc3Cl)ccc2n1` [MLS000737665], at Myeloperoxidase [1], the EC50 was less than 3 µM. As for `Cc1cc(N)c2cc(NC(=O)Nc3ccc4nc(C)cc(N)c4c3)ccc2n1` [Aminoquinuride], the EC50 on Myeloperoxidase [2] was less than 3 µM.
